In test [1] the target is T1, Tyrosine-protein phosphatase non-receptor type 1 (Homo sapiens) (UniProt P18031).
T1 sequence (whole entry): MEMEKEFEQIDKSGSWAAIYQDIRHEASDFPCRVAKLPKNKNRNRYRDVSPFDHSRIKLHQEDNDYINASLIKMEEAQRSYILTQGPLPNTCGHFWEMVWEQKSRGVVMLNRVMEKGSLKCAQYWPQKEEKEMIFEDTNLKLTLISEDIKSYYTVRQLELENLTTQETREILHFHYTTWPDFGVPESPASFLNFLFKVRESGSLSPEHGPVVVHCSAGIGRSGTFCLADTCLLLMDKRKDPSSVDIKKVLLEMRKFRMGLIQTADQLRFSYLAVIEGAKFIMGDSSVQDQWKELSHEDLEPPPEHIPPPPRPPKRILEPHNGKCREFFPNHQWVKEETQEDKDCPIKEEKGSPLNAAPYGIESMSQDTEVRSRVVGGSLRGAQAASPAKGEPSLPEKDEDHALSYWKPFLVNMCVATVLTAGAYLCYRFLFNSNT
In words: In vitro inhibitory activity against recombinant human Protein Tyrosine Phosphatase 1b at a concentration of 1 uM. Put shortly:
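Recombinant human PTP1B was preincubated 10 min at 37 °C with compound at 1 µM, then given 50 µM tri-phosphorylated insulin receptor dodecapeptide for 30 min at 37 °C. Liberated phosphate was measured by malachite green-molybdate absorbance at 650 nm, in quadruplicate. Values are inhibition expressed as percent of phosphatase control.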

In test [2] the target is Dual specificity protein phosphatase 3 (Homo sapiens, UniProt P51452). In words: in vitro inhibitory activity against Dual specificity protein phosphatase 3.
A short description of test [3]: in vitro inhibitory activity against He-PTP.
The target of test [4] is Receptor-type tyrosine-protein phosphatase F (Homo sapiens, UniProt P10586). Briefly: in vitro inhibitory activity against LAR.
The test system of test [5] is Mus musculus. Briefly: percentage decrease in plasma glucose in the ob/ob mouse model at 100 mg/kg/day administered per orally. Type of test: functional. To be noted: route oral. The method in brief: (§1)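 Genetically obese C57 B1/6J ob/ob diabetic mice, four to six per group, dosed orally once daily for 4 days. Plasma glucose is expressed as percent change relative to the vehicle-treated group, with p < 0.05 versus vehicle. Changes that are not significant are generally less than -15%. Ciglitazone served as the reference standard.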

A short description of test [6]: in vitro inhibitory activity against PTP-a.
Test [7] deals with Mus musculus. In words: percentage decrease in plasma glucose in the ob/ob mouse model at 25 mg/kg/day administered per orally. Particulars: route oral. In kind it is functional. Put shortly:
as §1

The target in test [8] is T1, Tyrosine-protein phosphatase non-receptor type 1 (Homo sapiens). Particulars: 0.25 uM.
Test [9] deals with Mus musculus. Briefly: percentage decrease in plasma glucose in the ob/ob mouse model at 25 mg/Kg/day administered per orally. In kind it is functional. The method in brief: as §1
For test [10], the target named is T2, Tyrosine-protein phosphatase non-receptor type 1 (Homo sapiens, UniProt P18031).
T2 sequence (P18031 whole entry): T1 sequence (whole entry)
In words: In vitro inhibitory activity against human recombinant protein tyrosine phosphatase 1b (PTP1B). Put shortly:
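Recombinant human PTP1B, diluted in pH 7.4 Tris-HCl/EDTA/β-mercaptoethanol buffer, preincubated 10 min at 37 °C with compound in HEPES pH 7.4. Reaction ran 30 min at 37 °C. Released phosphate was read by malachite green-ammonium molybdate at 650 nm, in quadruplicate. IC50 came from four-parameter logistic regression.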

Test [11] has as its target T1, Tyrosine-protein phosphatase non-receptor type 1 (Homo sapiens). To be noted: 0.1 uM.
The target in test [12] is T2, Tyrosine-protein phosphatase non-receptor type 1. Briefly: in vitro inhibitory activity against recombinant human Protein Tyrosine Phosphatase 1b. The method in brief:
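Recombinant human PTP1B, diluted in pH 7.4 Tris-HCl/EDTA/β-mercaptoethanol buffer, preincubated 10 min at 37 °C with compound in HEPES pH 7.4. Substrate was the insulin receptor 1142-1153 dodecapeptide phosphorylated at Y1146/1150/1151, 50 µM final. Reaction ran 30 min at 37 °C. Released phosphate was read by malachite green-ammonium molybdate at 650 nm, in quadruplicate. IC50 came from four-parameter logistic regression.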

Test [13] relates to Mus musculus. In words: Percentage decrease in plasma glucose in the ob/ob mouse model at 100 mg/kg/day administered per orally. In kind it is functional. To be noted: route oral. Put shortly: as §1

By IC50 is commonly meant the concentration needed to halve the response being measured.

Sequence of Dual specificity protein phosphatase 3 (P51452 whole entry): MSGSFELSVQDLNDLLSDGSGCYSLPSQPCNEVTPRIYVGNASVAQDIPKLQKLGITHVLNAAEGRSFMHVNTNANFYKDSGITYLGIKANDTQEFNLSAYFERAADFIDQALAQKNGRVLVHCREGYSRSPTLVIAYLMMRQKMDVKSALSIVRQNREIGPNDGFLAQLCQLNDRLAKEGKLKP
Sequence of Receptor-type tyrosine-protein phosphatase F (P10586 whole entry): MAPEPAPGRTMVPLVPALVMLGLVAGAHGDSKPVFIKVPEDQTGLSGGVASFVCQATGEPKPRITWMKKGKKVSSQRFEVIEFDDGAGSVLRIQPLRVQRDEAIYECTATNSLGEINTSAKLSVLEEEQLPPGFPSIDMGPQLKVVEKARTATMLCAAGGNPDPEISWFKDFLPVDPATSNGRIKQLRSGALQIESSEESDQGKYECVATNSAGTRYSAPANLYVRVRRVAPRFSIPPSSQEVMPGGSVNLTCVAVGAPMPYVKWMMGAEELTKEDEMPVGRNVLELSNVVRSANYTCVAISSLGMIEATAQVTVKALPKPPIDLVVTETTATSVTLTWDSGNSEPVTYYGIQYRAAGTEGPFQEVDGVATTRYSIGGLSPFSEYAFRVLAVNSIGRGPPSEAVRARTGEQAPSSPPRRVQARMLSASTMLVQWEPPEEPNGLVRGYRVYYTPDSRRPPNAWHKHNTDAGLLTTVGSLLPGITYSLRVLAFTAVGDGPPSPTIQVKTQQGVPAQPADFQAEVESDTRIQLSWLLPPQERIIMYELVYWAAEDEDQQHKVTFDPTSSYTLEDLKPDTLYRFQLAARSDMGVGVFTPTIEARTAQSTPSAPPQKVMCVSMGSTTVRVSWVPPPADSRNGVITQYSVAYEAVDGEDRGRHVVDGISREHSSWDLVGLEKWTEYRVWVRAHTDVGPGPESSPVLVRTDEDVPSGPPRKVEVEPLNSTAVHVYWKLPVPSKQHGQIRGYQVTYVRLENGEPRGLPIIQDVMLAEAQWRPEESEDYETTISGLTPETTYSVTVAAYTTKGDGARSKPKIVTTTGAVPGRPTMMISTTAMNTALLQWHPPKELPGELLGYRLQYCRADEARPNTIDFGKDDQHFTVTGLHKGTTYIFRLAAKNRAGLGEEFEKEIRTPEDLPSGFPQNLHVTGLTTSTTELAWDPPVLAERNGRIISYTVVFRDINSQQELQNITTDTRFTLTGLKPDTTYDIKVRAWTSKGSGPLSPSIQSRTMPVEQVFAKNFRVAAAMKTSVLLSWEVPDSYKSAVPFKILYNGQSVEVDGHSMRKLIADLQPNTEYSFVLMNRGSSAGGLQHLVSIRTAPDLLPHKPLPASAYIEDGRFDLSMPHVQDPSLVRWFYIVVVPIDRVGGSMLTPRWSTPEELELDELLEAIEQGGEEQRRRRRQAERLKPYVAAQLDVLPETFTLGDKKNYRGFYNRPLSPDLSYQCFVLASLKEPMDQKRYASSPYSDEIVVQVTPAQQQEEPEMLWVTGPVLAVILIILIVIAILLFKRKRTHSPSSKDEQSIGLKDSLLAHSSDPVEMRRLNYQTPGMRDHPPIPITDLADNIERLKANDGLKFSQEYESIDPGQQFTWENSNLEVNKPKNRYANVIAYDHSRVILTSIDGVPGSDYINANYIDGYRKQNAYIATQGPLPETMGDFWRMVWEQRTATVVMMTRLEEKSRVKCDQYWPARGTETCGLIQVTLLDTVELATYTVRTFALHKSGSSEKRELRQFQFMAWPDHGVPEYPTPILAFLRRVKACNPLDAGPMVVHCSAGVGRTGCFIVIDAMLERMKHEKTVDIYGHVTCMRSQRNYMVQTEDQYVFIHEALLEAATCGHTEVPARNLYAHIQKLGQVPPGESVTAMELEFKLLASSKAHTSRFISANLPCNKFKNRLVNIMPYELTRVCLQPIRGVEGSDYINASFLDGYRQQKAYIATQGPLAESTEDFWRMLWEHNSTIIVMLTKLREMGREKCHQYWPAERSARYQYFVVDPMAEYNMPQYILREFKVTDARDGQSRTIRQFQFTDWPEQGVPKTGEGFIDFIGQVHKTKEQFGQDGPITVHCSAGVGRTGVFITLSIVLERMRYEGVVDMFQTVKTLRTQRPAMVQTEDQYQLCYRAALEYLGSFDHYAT

On to `Oc1ccc(-c2ccc(-c3c(Cc4ccccc4)oc4ccccc34)cc2)cc1Br`, for which, in [1], the Average inhibition was -59.

Regarding `O=C(O)[C@H](Cc1ccccc1)Oc1ccc(-c2ccc(-c3c(Cc4ccccc4)oc4ccccc34)cc2)cc1`, the IC50 in test [2] turned out to be 15.9 µM; in test [3], 7.1 µM; in test [4], 3.25 µM; in test [6] it was 33.7 µM. Further, the Decrease in the test on Mus musculus [5] stood at 40%; in the test on Mus musculus [7] it was 27%.

With `Oc1c(Br)cc(-c2ccc(-c3c(Cc4ccccc4)oc4ccccc34)cc2)cc1Br`, the Average inhibition in test [1] is -43.

In the case of `O=C(O)[C@H](Cc1ccccc1)Oc1ccc(-c2ccc(-c3c(Cc4ccc(F)cc4)oc4ccccc34)cc2)cc1`, the Average inhibition in [8] was -38.

For the compound `O=C(O)[C@@H](Cc1ccccc1)Oc1ccc(-c2ccc(-c3c(C(O)c4ccccc4)oc4ccccc34)cc2)cc1` (stereo partly drawn), the Decrease in the test on Mus musculus [5] is given as -1%; with Mus musculus [9], 21%. For the same compound, in [10], the IC50 is 0.11 µM.

In turn, `CCCc1cc(-c2ccc(-c3c(Cc4ccccc4)oc4ccccc34)cc2)ccc1O[C@@H](Cc1ccccc1)C(=O)O` yielded an Average inhibition in [11] of -59.

Consider `O=C(O)CCC(=O)Nc1cc(-c2ccc(-c3c(Cc4ccccc4)oc4ccccc34)cc2)ccc1O`, for which the IC50 in test [12] worked out at 0.92 µM.

As to `Cc1oc(-c2ccc(C(F)(F)F)cc2)nc1-c1ccc(-c2ccc(OCC(=O)O)cc2)cc1`, the Decrease with Mus musculus [13] was 40%. For the same compound, in test [10], the IC50 was determined as 0.8 µM.

As to `O=C(O)[C@@H](Cc1ccccc1)Oc1ccc(-c2ccc(-c3nc4cccnc4n3Cc3ccccc3)cc2)cc1`, in test [1], the Average inhibition was -19.

In the case of `O=C(O)/C=C\C(=O)Nc1cc(-c2ccc(-c3c(Cc4ccccc4)oc4ccccc34)cc2)ccc1O`, the IC50 in [12] stood at 0.46 µM.

These data come from ChEMBL document CHEMBL1132993, “Novel benzofuran and benzothiophene biphenyls as inhibitors of protein tyrosine phosphatase 1B with antihyperglycemic properties” (J Med Chem, 2000).
